# Structures can show the parent of a compound that is named as a salt.
# Legend:
# [1] = tested on: citrate concentration in INS-1 cells; experiment: Citrate quantification with Citron1 in INS-1 cells treated with glucose or BTC; assay type: cell-based, rat
# In short: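 INS-1 cells express the direct-response citrate biosensor in the cytosol or in mitochondria and are imaged in Krebs-Ringer buffer, with 20 mM glucose then 2 mM test compound, or test compound without glucose. Concentrations are read from in situ titration curves in digitonin-permeabilized cells (cytosol n = 62, mitochondria n = 34 cells). Each value is the average of triplicates; s.e.m. is given.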
# [2] = tested on: citrate concentration in HeLa cells; experiment: Imaging of glucose- or drug-induced citrate concentration changes in HeLa cells; assay type: cell-based
# Citroff1 = assay type: cell-based, HeLa; conditions: read-out: in situ Kd (Citroff1); n = 26
# In short: (§1)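 HeLa cells (ATCC CCL-2) express the biosensor from a CMV promoter, untargeted (cytoplasmic/nuclear). Cells are imaged, permeabilized with digitonin, then titrated stepwise with citrate (0.1 to ∼20 mM) in the imaging buffer, allowing at least 250 s per step. The mean response versus citrate gives the in situ calibration curve, from 128 cells or 26 cells; s.e.m. is given.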
# Citron1 = assay type: cell-based, HeLa; conditions: read-out: in situ Kd (Citron1); n = 128
# In short: as §1
# CF98 = assay type: binding; conditions: read-out: Kd (CF98)
# [3] = tested on: citrate concentration in INS-1 cells; conditions: stimulatory glucose; cited from earlier work
smiles,measurement,setting,value
"O=C(O)c1cccc(C(=O)O)c1C(=O)O [BTC, 1,2,3-benzenetricarboxylate]","citrate concentration, following increase",[1]; 2 mM BTC after glucose addition,~18 mM
same,"citrate concentration, pronounced decrease after treatment","[1]; 2 mM BTC after glucose addition, from ∼25 mM",~10 mM
same,citrate concentration after treatment,"[1]; 2 mM BTC in the absence of glucose, from ∼3 mM",less than 2 mM
"N#C/C(=C\c1cn(-c2ccccc2)c2ccccc12)C(=O)O [UK-5099, reference compound]",subsequent change of Citron1 fluorescence,"[2]; HeLa mitochondria, 25 μM",sustained decrease
same,transient increase of Citron1 fluorescence,"[2]; HeLa mitochondria, 25 μM, likely DMSO artifact per authors",20%
"O=C(O)CC(O)(CC(=O)O)C(=O)O [citrate, citrate (2-hydroxypropane-1,2,3-tricarboxylate)]",Kd,Citroff1,0.13 mM
same,Kd,Citron1,5.7 mM
same,Kd,CF98,~9 mM
OC[C@H]1OC(O)[C@H](O)[C@@H](O)[C@@H]1O (stereo partly drawn) [glucose],cytosolic and mitochondrial citrate concentration after treatment,"[1]; 20 mM glucose, Krebs-Ringer buffer",~25 mM
same,fold increase in the concentration of citrate,[3],~8 fold
same,cytosolic citrate concentration change upon glucose addition,"[2]; HeLa cells starved 0.5–1 h, 20 mM glucose",substantially increased
same,mitochondrial citrate change upon glucose addition,"[2]; HeLa cells starved 0.5–1 h, mitochondria-localized Citron1",initial transient decrease followed by a slower increase
